# From PubChem BioAssay
# Insulin prom up – MIN6 insulin promoter up-regulation. MIN6 insulin promoter-GFP reporter, high-content imaging; active compounds read high. z-score at 5 µM. AID 1625. 190,000 compounds, 0.3% hits;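 active = z-score above 3 at 5 µM with at least 500 cells counted in the well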
# RAM inhibit – blocks the yeast RAM network; S. cerevisiae dse1pr::URA3 reporter, 5-FOA growth OD615, 2 d; analog-sensitive cbk1-as2 kinase mutant strain; inhibition, % at 50 µM; 190,000 compounds, 1.8% hits; AID 868;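 active = inhibition above a set limit, 3 SD over mean compound inhibition, cut at about 8.4% in these data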;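 also: 0% = DMSO-only wells with no growth and 100% = 10 µM 1-NA-PP1 full growth; inhibition rescues growth on 5-FOA so higher OD means more RAM inhibition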
# Yeast lifespan up – extends the lifespan of yeast. S. cerevisiae growth with nicotinamide, OD615; deaD strain in restrictive glucose medium. inhibition of the nicotinamide effect, % at 10 µM. 130,000 compounds, 0.68% hits. AID 775;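 active = inhibition above a set limit, placed 3 SD over the median of all compounds, cut at about 26% in these data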;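 also: 0% = nicotinamide-treated wells and 100% = cells grown without nicotinamide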
#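 Assay system: engineered S. cerevisiae DeaD replicative-lifespan strain, galactose-grown log-phase cells; medium: restrictive CSMM-D dextrose medium; also added: nicotinamide, 1.5 mM, co-present with compound; schedule: 48 h compound exposure at 30 °C, humidified; detection: absorbance at 615 nm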
# INS promoter inh – TRM-6 insulin promoter activity inhibition; inhibition, % at 2 µM; TRM-6 cells (human fetal islet line), insulin promoter-eGFP reporter, imaging; reporter expression induced with tamoxifen; AID 1273; 130,000 compounds, 0.9% hits;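 active = inhibition above the mean plus 3 SD, with well images judged a real hit on visual review, cut at about 60% in these data, passing the limit was not always enough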
# BB579 growth dn – reduces growth of yeast BB579 in restrictive medium | S. cerevisiae BB579 growth, OD615, 48 h | inhibition, % at 10 µM | 140,000 compounds, 0.51% hits;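 active = inhibition above a set limit, 3 SD over the mean compound inhibition, cut at about 44% in these data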
#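 test system = yeast BB579 (DeaD) | buffer or medium = restrictive CSMM-D medium | doses = single compound dose of 10 µM, 0.25% DMSO final | times = 4 h preincubation and 48 h exposure at 30 °C | technique = culture absorbance at 615 nm | benchmarks = amphotericin B 10 µg/mL, positive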
# * marks the source's active call; other numbers are inactive results; . = no result given. An excerpt weighted towards active compounds, which were near 3.1% of everything screened.
SMILES,Insulin prom up,RAM inhibit,Yeast lifespan up,INS promoter inh,BB579 growth dn
COC(=O)c1cc([N+](=O)[O-])c(-n2ccnc2)c([N+](=O)[O-])c1,-0.08,1,5,15,-24
O=C(C/C=N/OCc1ccc(F)cc1Cl)c1cnc(-c2ccccc2)s1,.,9.7*,7,-4,-12
CCCCNC(=O)C1CC(=O)N(C2CCCCC2)C1 (configuration not stated),3*,3,2,-3,-1
O=c1[nH]c2ccc(Cl)cc2c(O)c1Cc1ccccc1,0.25,4,.,73*,.
Cc1nc(=O)c(-c2ccccc2)c(C)n1-c1ccc(O)cc1,-0.4,1,-5,100*,-58
CCCSc1cc(NCCOC(=O)CCC)c([N+](=O)[O-])c2nonc12,-0.44,5,28*,7,2
CNC(=O)Cc1csc2ccc(C)cc12,0.55,.,.,.,.
COc1ccc(C(=O)CCNc2ccc3c(c2)OCCO3)cc1,2,0,.,-356,.
COc1ccc(CCN(Cc2cc3cc(C)cc(C)c3nc2Cl)C(=O)C2CC2)cc1,-0.31,11*,-5,.,-4
CCN(CC)S(=O)(=O)c1cc(NC(=O)COC(=O)CCC(=O)c2cccs2)ccc1C,-0.13,7,.,-14,.
CC(=O)Nc1ccc(OS(=O)(=O)c2c(C)cc(C)cc2C)cc1,-1.3,2,.,14,.
O=C(/C=N/O)Nc1ccc2sc3ccccc3c2c1,2.4,.,.,.,.
CCNS(=O)(=O)c1ccc(CCC(=O)Nc2cc(Cl)ccc2Oc2ccccc2)cc1,-0.65,11*,-14,.,-32
O=C1N=c2ccccc2=C1c1c(O)n(-c2cccc(F)c2)[nH]c1=O,0.36,4,33*,-1,-6
CCOC(=O)c1cc(-c2ccc(OC)cc2)nc2c1c(C)nn2CCC#N,-1.9,8,-4,-350,-54
Cc1cnc(C(=O)Nc2ccccc2-c2ccc(C)o2)cn1,0.63,2,-9,-20,-49
CCOC(=O)CSc1nc2ccccc2c(=O)n1C,.,1,5,32,-27
COC(=O)c1cc(=O)n(CCc2ccc(OC)cc2)c(=Nc2ccc(F)c(Cl)c2)s1,-0.28,9.5*,3,.,25
COc1cc2cc(C)c(SCC(=O)N3CCN(C(=O)c4ccco4)CC3)nc2cc1OC,0.2,.,.,.,.
O=C(N/N=C/c1cn(-c2ccccc2)nc1-c1ccc([N+](=O)[O-])cc1)c1ccncc1,-0.26,.,.,.,.
CCOc1cc(S(=O)(=O)n2cc(-c3ccc(F)cc3)c(N)n2)cc(OCC)c1OCC,.,9.0*,-5,-282,-17
CC(C)=CCN1CCN(Cc2ccc(Sc3nncn3C)o2)CC1CCO (configuration not stated),0.04,1,.,.,.
OCCN(CCO)CC(O)COc1ccc(Br)cc1 (configuration not stated),-0.08,.,.,.,.
COc1ccc(COc2cc(-c3cccc(OC)c3)nc3ccc(NC(=O)c4ccc(OC)cc4)cc23)cc1,-1.6,6,1,-40,-47
COc1ccc(/C=C/C2=NN(C)C(=O)CC2)cc1,0.05,-1,.,85*,.
SMILES,Insulin prom up,RAM inhibit,Yeast lifespan up,INS promoter inh,BB579 growth dn
Cc1ccccc1NC(=O)CC(O)(C(F)(F)F)C(F)(F)F,-0.46,1,32*,54,-20
COc1ccccc1NC(=O)c1sc(NC(=O)c2ccco2)c(C#N)c1C,.,1,-5,93*,-14
O=S(=O)(c1cccc2cccnc12)N1CCCc2ccccc21,0.55,.,.,.,.
CC(C)Oc1ccccc1/C=N/Nc1ccccc1[N+](=O)[O-],.,8.5*,-2,55,-39
Clc1ccc(-c2cnc(Oc3ccccc3)nc2)cc1,.,2,-11,8,-23
O=C(c1ccc2c(c1)OCO2)N1CCCC1,8.9*,1,-14,-36,-25
COc1ccc(S(=O)(=O)N2CCCCCC2)cc1N(C)S(=O)(=O)c1ccccc1,-0.55,10*,6,.,0
Cc1ccc(-n2nnnc2SCC(=O)NC(C(=O)O)(c2ccccc2)c2ccccc2)cc1C,.,6,.,.,.
CC1(C)OC(=O)C(=CNn2cnc3ccccc3c2=O)C(=O)O1,-0.65,3,-7,82*,-24
CCNC(=S)N/N=C/c1cccc(OCc2c(F)cccc2Cl)c1,.,5,-5,.,2
COc1ccc(OC)c(Nc2nc(-c3ccccc3O)nc3ccccc23)c1,-0.02,9.7*,.,.,.
